≈ marks a conversion by molar mass, not a printed value.
Experiments:
[1] = Clearance in healthy human assessed as recovery of unchanged drug in urine at 25 […], po administered as single dose; format: ADME, organism-based; set-up: route oral; settings: read-out: Recovered in urine
Outline: (§1)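 Healthy volunteers, six on drug per cohort, fasted 10 h and given one oral dose with 240 ml water, then fasted 4 h more. Urine was pooled over intervals from 0-2 to 72-96 h and stored at about −70°C. Drug was measured by solid-phase extraction and LC-MS/MS (LLOQ 200 ng/ml), giving the percent of dose recovered unchanged. Values are means (SD).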

[2] = test system: Homo sapiens; test: Toxicity in healthy human assessed as occurrence of contact dermatitis at 500 […], po; format: organism-based; set-up: route oral; settings: in vivo
[3] = test system: Homo sapiens; test: Toxicity in healthy human assessed as occurrence of contact dermatitis at 1000 […], po; format: organism-based; set-up: route oral; settings: in vivo
Outline: (§2)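 Double-blind, placebo-controlled single ascending oral dose; two placebo and six active subjects per cohort. Adverse events were recorded throughout the dosing period and at follow-up, with confinement to 96 h after dosing. Results are reported as number and percentage of subjects with the event (n/N × 100).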

[4] = test system: Homo sapiens; test: Toxicity in healthy human assessed as occurrence of contact dermatitis at 1500 […], po; format: organism-based; set-up: route oral; settings: in vivo
Outline: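 Randomized, double-blind, placebo-controlled single ascending oral doses in healthy volunteers (cohorts of 6 active, 2 placebo; 25–1,500 mg). After a 10-h fast, dose given with 240 ml water; fasting continued 4 h. Subjects were confined to 96 h postdose. AEs were recorded throughout dosing and at follow-up, reported as number and percentage of subjects with events per treatment.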

[5] = test system: Homo sapiens; test: Toxicity in healthy human assessed as occurrence of erythema at 50 […], po; format: organism-based; set-up: route oral; settings: in vivo
[6] = test system: Homo sapiens; test: Toxicity in healthy human assessed as occurrence of erythema at 500 […], po; format: organism-based; set-up: route oral; settings: in vivo
[7] = test system: Homo sapiens; test: Toxicity in healthy human assessed as occurrence of erythema at 1500 […], po; format: organism-based; set-up: route oral; settings: in vivo
[8] = test system: Homo sapiens; test: Toxicity in healthy human assessed as occurrence of headache at 125 […], po; format: organism-based; set-up: route oral; settings: in vivo
[9] = test system: Homo sapiens; test: Toxicity in healthy human assessed as occurrence of headache at 1500 […], po; format: organism-based; set-up: route oral; settings: in vivo
[10] = test system: Homo sapiens; test: Toxicity in healthy human assessed as occurrence of oral hypoesthesia at 250 […], po; format: organism-based; set-up: route oral; settings: in vivo
[11] = test system: Homo sapiens; test: Toxicity in healthy human assessed as occurrence of oral hypoesthesia at 500 […], po; format: organism-based; set-up: route oral; settings: in vivo
[12] = test system: Homo sapiens; test: Toxicity in healthy human assessed as occurrence of abdominal pain at 25 […], po; format: organism-based, Abdomen; set-up: route oral; settings: in vivo; outline: as §2
[13] = test system: Homo sapiens; test: Toxicity in healthy human assessed as occurrence of abdominal pain at 500 […], po; format: organism-based, Abdomen; set-up: route oral; settings: in vivo; outline: as §2
[14] = test system: Homo sapiens; test: Toxicity in healthy human assessed as occurrence of pustular rashes at 125 […], po; format: organism-based; set-up: route oral; settings: in vivo
[15] = test system: Homo sapiens; test: Toxicity in healthy human assessed as occurrence of nausea at 25 […], po; format: organism-based; set-up: route oral; settings: in vivo
[16] = test system: Homo sapiens; test: Toxicity in healthy human assessed as occurrence of nausea at 1000 […], po; format: organism-based; set-up: route oral; settings: in vivo
[17] = test system: Homo sapiens; test: Toxicity in healthy human assessed as occurrence of nausea at 1500 […], po; format: organism-based; set-up: route oral; settings: in vivo
[18] = test system: Homo sapiens; test: Toxicity in healthy human assessed as occurrence of ear pain at 125 […], po; format: organism-based; set-up: route oral; settings: in vivo
[19] = test system: Homo sapiens; test: AUC (0 to infinity) in healthy human at 125 […], po administered as single dose; format: ADME, organism-based, Plasma; set-up: time infinity, route oral; settings: in vivo
[20] = test system: Homo sapiens; test: Clearance in healthy human at 125 […], po administered as single dose; format: ADME, organism-based; set-up: route oral; settings: in vivo
Outline: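 Randomized, double-blind, placebo-controlled single ascending oral dose in fasted healthy subjects (six on drug per cohort, with 240 ml water). Plasma sampled predose through 96 h and assayed by validated LC-MS/MS over 5–5,000 ng/ml. Oral clearance (CL_o) came from noncompartmental analysis, with AUC_0-∞ from linear trapezoids plus C_last/λz. Values are means (SD).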

[21] = Renal clearance in healthy human at 1500 […], po administered as single dose; format: ADME, organism-based, Kidney; set-up: route oral; settings: in vivo, read-out: CL_renal (converted)
Outline: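 Renal clearance (CL_r) came from noncompartmental analysis of plasma drawn through 96 h and urine collected over fixed intervals to 96 h. Subjects were fasted healthy volunteers, six per dose cohort, given one oral dose with 240 ml water. Plasma and urine were assayed by LC-MS/MS after solid-phase extraction, with urine LLOQ 200 ng/ml. Values are means (SD).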

[22] = Clearance in healthy human assessed as recovery of unchanged drug in urine at 50 […], po administered as single dose; format: ADME, organism-based; set-up: route oral; settings: read-out: Recovered in urine; outline: as §1
[23] = Clearance in healthy human assessed as recovery of unchanged drug in urine at 125 […], po administered as single dose; format: ADME, organism-based; set-up: route oral; settings: read-out: Recovered in urine; outline: as §1
[24] = test system: Streptococcus pneumoniae; test: Antimicrobial activity against penicillin-resistant Streptococcus pneumoniae; format: functional
[25] = test system: Staphylococcus aureus; test: Antimicrobial activity against methicillin-resistant Staphylococcus aureus; format: functional
[26] = test system: Streptococcus pneumoniae; test: Ratio of fAUC to MIC90 for Penicillin-sensitive Streptococcus pneumoniae; format: functional
Outline: (§3)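 Fasted healthy adults got a single oral 500 mg dose with 240 ml water. Plasma was sampled predose to 96 h and assayed by LC-MS/MS (5–5,000 ng/ml). Cmax was read from individual profiles, and AUC0-∞ came from linear trapezoid plus extrapolation. Free fraction was measured by ultrafiltration (30,000 MWCO) of 0.5 and 6 h plasma. Free exposure was divided by the isolate MIC90.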

[27] = test system: Staphylococcus aureus; test: Ratio of fAUC to MIC90 for methicillin-resistant Staphylococcus aureus; format: functional; outline: as §3
[28] = test system: Staphylococcus aureus; test: Ratio of fCmax to MIC90 for methicillin-sensitive Staphylococcus aureus; format: functional; outline: as §3
[29] = test system: Staphylococcus aureus; test: Ratio of fCmax to MIC90 for methicillin-resistant Staphylococcus aureus; format: functional; outline: as §3
[30] = Cmax in healthy human at 250 mg, po administered as single dose; settings: in vivo
[31] = test system: Homo sapiens; test: Clearance in healthy human at 500 mg, po administered as single dose; settings: in vivo
[32] = test system: Homo sapiens; test: Clearance in healthy human at 1500 mg, po administered as single dose; settings: in vivo
[33] = Renal clearance in healthy human at 125 mg, po administered as single dose; settings: in vivo, read-out: CL_renal (converted)
[34] = Renal clearance in healthy human at 500 mg, po administered as single dose; settings: in vivo, read-out: CL_renal (converted)
[35] = test system: Homo sapiens; test: AUC (0 to infinity) in healthy human at 1500 mg, po administered as single dose; settings: in vivo
[36] = test system: Homo sapiens; test: Terminal volume of distribution in healthy human at 50 mg, po administered as single dose; settings: in vivo
[37] = test system: Homo sapiens; test: Terminal volume of distribution in healthy human at 250 mg, po administered as single dose; settings: in vivo
[38] = test system: Homo sapiens; test: Terminal volume of distribution in healthy human at 1000 mg, po administered as single dose; settings: in vivo
[39] = Clearance in healthy human assessed as recovery of unchanged drug in urine at 500 mg, po administered as single dose; settings: read-out: Recovered in urine

COc1c(N2C[C@@H](C)C[C@H](N)C2)ccc2c(=O)c(C(=O)O)cn(C3CC3)c12 [NEMONOXACIN]
dose excreted [1]: 56.2% | Activity [2]: 0% | Activity [3]: 0% | Activity [4]: 0% | Activity [5]: 0% | Activity [6]: 0% | Activity [7]: 50% | Activity [8]: 0% | Activity [9]: 17% | Activity [10]: 0% | Activity [11]: 0% | Activity [12]: 0% | Activity [13]: 0% | Activity [14]: 17% | Activity [15]: 0% | Activity [16]: 0% | Activity [17]: 17% | Activity [18]: 0% | AUC [19]: 7670 ng·h/mL | CL [20]: 3.67 mL/min/kg | CL renal [21]: 1.15 mL/min/kg | dose excreted [22]: 51.1% | dose excreted [23]: 38.3% | MIC90 [24]: 0.03 µg/mL (≈ 0.0808 µM) | MIC90 [25]: 0.06 µg/mL (≈ 0.162 µM) | Ratio [26]: 1812 | Ratio [27]: 453 | Ratio [28]: 24 | Ratio [29]: 48 | Cmax [30]: 2400 ng/mL | CL [31]: 3.3 mL/min/kg | CL [32]: 3 mL/min/kg | CL renal [33]: 1.33 mL/min/kg | CL renal [34]: 1.13 mL/min/kg | AUC [35]: 117840 ng·h/mL | Vbeta [36]: 2.78 L/kg | Vbeta [37]: 3.58 L/kg | Vbeta [38]: 5.28 L/kg | dose excreted [39]: 34.1%

From ChEMBL document CHEMBL1212766, “Dose escalation study of the safety, tolerability, and pharmacokinetics of nemonoxacin (TG-873870), a novel potent broad-spectrum nonfluorinated quinolone, in healthy volunteers” (Antimicrob Agents Chemother, 2010)
